This is an account of results in ChEMBL document CHEMBL3734738, “A structure-activity relationship of non-peptide macrocyclic histone deacetylase inhibitors and their anti-proliferative and anti-inflammatory activities” (Bioorg Med Chem, 2015).

pIC50: −log10 of the molar value.

In one assay the test system is A549. Put plainly: Cytotoxicity against human A549 cells after 72 hrs by MTS assay. In kind it is functional, cell-based. As to conditions: for pIC50: Homo sapiens, A549, 72 h, read-out: IC50; for IC50: a549; call rule not given here. The method, boiled down: (§1)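 Cells kept in DMEM with 10% FBS and 1% penicillin-streptomycin, seeded in 96-well plates for 24 h, then exposed to a range of drug concentrations for 72 h at 0.1% DMSO; viability read by MTS assay per manufacturer's protocol.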

Assay [1] can be described thus: Inhibition of NTHi-induced NF-kappaB activation in human BEAS-2B cells treated 1 hr before NTHi stimulation measured after 5 hrs by luciferase assay. In kind it is cell-based. Particulars: for pIC50: Homo sapiens, BEAS-2B, read-out: IC50.
Assay [2] deals with T1, Protein deacetylase HDAC6 (Homo sapiens, UniProt Q9UBN7).
T1 sequence (Q9UBN7 whole entry): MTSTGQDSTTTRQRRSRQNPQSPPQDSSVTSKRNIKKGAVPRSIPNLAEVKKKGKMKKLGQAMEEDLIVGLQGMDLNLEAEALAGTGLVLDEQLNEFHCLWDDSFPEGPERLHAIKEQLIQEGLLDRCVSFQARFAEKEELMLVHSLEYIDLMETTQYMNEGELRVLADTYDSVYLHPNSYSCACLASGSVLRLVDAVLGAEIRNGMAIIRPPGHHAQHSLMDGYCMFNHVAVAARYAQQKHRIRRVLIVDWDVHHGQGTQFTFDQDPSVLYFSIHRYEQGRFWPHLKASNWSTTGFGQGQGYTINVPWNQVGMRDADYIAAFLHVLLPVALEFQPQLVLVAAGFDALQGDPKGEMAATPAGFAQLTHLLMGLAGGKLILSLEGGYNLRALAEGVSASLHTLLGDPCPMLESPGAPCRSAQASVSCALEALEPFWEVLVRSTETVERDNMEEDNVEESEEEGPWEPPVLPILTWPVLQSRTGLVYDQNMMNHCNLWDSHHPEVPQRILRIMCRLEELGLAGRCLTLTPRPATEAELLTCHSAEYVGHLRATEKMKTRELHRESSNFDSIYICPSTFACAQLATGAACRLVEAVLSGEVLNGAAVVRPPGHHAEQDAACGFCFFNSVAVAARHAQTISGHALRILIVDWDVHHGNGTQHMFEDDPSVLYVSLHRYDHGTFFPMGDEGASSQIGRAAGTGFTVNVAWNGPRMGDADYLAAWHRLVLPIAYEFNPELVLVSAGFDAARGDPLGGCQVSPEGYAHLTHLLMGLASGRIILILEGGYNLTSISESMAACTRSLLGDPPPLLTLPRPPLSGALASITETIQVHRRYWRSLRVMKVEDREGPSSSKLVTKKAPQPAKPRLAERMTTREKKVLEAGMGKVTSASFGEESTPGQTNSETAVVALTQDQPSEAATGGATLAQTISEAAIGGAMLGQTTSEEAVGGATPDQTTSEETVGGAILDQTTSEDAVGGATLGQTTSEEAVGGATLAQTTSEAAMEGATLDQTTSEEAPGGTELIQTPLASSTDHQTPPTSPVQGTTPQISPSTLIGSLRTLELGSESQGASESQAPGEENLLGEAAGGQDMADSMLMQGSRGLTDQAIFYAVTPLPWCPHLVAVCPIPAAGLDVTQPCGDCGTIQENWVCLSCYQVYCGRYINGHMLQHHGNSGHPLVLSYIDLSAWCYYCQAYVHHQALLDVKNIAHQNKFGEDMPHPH
Put plainly: Inhibition of recombinant HDAC6 (unknown origin) expressed in Escherichia coli BL21(DE3) after 60 mins using trichostatin A by label-free mass spectrometry-based SAMDI assay.

In the next assay the target is Histone deacetylase 1 (Homo sapiens, UniProt Q13547). The assay is described as follows: Inhibition of recombinant HDAC1 (unknown origin) expressed in Escherichia coli BL21(DE3) after 60 mins using trichostatin A by label-free mass spectrometry-based SAMDI assay.
For the next assay, the system named is Vero. The assay is described as follows: Cytotoxicity against African green monkey Vero cells after 72 hrs by MTS assay. The class given is cell-based. Particulars: Chlorocebus sabaeus. The gist of the method: as §1
A further assay has as its target T2, Histone deacetylase 8 (Homo sapiens, UniProt Q9BY41).
T2 sequence (Q9BY41 whole entry): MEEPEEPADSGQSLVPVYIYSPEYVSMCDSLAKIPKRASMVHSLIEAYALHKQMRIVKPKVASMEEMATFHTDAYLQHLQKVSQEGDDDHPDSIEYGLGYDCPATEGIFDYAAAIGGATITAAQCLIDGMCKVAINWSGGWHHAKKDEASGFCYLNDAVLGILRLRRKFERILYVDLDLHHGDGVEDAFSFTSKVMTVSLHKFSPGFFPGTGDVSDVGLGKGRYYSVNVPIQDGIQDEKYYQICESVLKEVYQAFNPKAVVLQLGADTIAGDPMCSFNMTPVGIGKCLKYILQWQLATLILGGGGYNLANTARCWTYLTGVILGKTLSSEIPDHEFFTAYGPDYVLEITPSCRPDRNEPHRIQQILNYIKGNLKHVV
The assay is described as follows: Inhibition of recombinant HDAC8 (unknown origin) expressed in Escherichia coli BL21(DE3) after 60 mins using trichostatin A by label-free mass spectrometry-based SAMDI assay.

For the next assay, the species on record is Homo sapiens. As to conditions: at 1 µM.
The test system of another assay is MCF7. The assay is described as follows: Cytotoxicity against human MCF7 cells after 72 hrs by MTS assay. In kind it is functional, cell-based. Particulars: for pIC50: Homo sapiens, MCF7, 72 h, read-out: IC50; for IC50: mcf7. The method, boiled down:
as §1

Chain of Histone deacetylase 1 (Q13547 whole entry): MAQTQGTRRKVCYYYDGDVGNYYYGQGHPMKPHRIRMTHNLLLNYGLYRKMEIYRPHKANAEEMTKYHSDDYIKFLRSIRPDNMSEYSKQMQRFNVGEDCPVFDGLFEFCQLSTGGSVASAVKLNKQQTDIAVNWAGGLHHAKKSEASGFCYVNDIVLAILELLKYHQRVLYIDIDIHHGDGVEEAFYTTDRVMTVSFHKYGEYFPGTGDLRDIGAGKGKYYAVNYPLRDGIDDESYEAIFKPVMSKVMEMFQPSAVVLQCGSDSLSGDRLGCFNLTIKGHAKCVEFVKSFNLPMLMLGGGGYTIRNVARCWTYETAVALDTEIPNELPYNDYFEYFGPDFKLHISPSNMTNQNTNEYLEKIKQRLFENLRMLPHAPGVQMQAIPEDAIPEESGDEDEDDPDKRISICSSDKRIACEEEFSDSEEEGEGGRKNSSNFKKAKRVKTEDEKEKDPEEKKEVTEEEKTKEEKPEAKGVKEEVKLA

In the case of `CC[C@H]1OC(=O)[C@@H](C)[C@H](O[C@H]2C[C@@](C)(OC)[C@](O)(CN(C)C)[C@H](C)O2)[C@H](C)[C@H](O[C@H]2O[C@@H](C)C[C@@H](N(C)Cc3ccc(-c4cn(CCCCCCC(=O)NO)nn4)cc3)[C@@H]2O)[C@@](C)(O)C[C@H](C)CN(C)[C@@H](C)[C@H](O)[C@@]1(C)O`, the pIC50 with A549 was 5.17; in assay [1] it was 6.24; in assay [2], 7.72; at Histone deacetylase 1 it was 7.10; with Vero it was 5.24; on Histone deacetylase 8, 6.13. In the assay listed under Homo sapiens, this compound returned an Imax of 43.4%.
As for `CC[C@@H]1OC(=O)[C@H](C)[C@@H](O[C@@H]2C[C@](C)(OC)[C@H](O)[C@@H](C)O2)[C@@H](C)[C@@H](O[C@@H]2O[C@H](C)C[C@H](N(C)Cc3cccc(-c4cn(CCCCCCC(=O)NO)nn4)c3)[C@H]2O)[C@](C)(O)C[C@@H](C)CN(C)[C@H](C)[C@@H](O)[C@]1(C)O`, the pIC50 in the assay on A549 is 5.39; in assay [1] it was 6.22; in assay [2] it was 7.39; at Histone deacetylase 1, 7.00; in the assay with Vero, 5.08; at Histone deacetylase 8 it was 5.84. The negative logarithm of the IC50 (pIC50) with MCF7 was 5.63. The compound also displayed an Imax in the assay listed under Homo sapiens of 43.3%.
As to `CC[C@H]1OC(=O)[C@H](C)[C@@H](O[C@@H]2C[C@](C)(OC)[C@H](O)[C@@H](C)O2)[C@@H](C)[C@@H](O[C@H]2O[C@@H](C)C[C@@H](N(C)Cc3ccc(-c4cn(CCCCCC(=O)NO)nn4)cc3)[C@@H]2O)[C@](C)(OC)C[C@@H](C)C(=O)[C@H](C)[C@H](O)[C@]1(C)O` (stereo in doubt), the pIC50 in assay [1] is 6.11; in assay [2], 8.44; on Histone deacetylase 1, 6.27; on Histone deacetylase 8 it was 5.93. This compound showed an Imax in the assay filed under Homo sapiens of 45.1%.
Regarding `CC[C@@H]1OC(=O)[C@H](C)[C@@H](O[C@@H]2C[C@](C)(OC)[C@@](O)(CN(C)Cc3ccc(-c4cn(CCCCCC(=O)NO)nn4)cc3)[C@@H](C)O2)[C@@H](C)[C@@H](O[C@@H]2O[C@H](C)C[C@H](N(C)C)[C@H]2O)[C@](C)(O)C[C@@H](C)CN(C)[C@H](C)[C@@H](O)[C@]1(C)O`, the pIC50 in assay [1] was 6.43; in assay [2], 7.50; at Histone deacetylase 1 it was 6.69; on Histone deacetylase 8 it was 6.10. This compound gave an Imax in the assay listed under Homo sapiens of 46.1%.
As to `CC[C@@H]1OC(=O)[C@@H](C)[C@H](O[C@@H]2C[C@](C)(OC)[C@@](O)(CN(C)C)[C@@H](C)O2)[C@H](C)[C@H](O[C@@H]2O[C@H](C)C[C@H](N(C)Cc3ccc(-c4cn(CCCCCCC(=O)NO)nn4)cc3)[C@H]2O)[C@@](C)(OC)C[C@H](C)C(=O)[C@@H](C)[C@@H](O)[C@@]1(C)O`, the pIC50 with A549 is 5.45; in assay [1] it was 6.59; in assay [2], 7.50; on Histone deacetylase 1, 7.48; in the assay with Vero, 5.68; on Histone deacetylase 8, 5.66. For the same compound, the pIC50 with MCF7 is 5.84. In the assay listed under Homo sapiens, this compound had an Imax of 33.4%.
For the compound `CC[C@@H]1OC(=O)[C@@H](C)[C@H](O[C@H]2C[C@@](C)(OC)[C@@H](O)[C@H](C)O2)[C@H](C)[C@H](O[C@@H]2O[C@H](C)C[C@H](N(C)Cc3ccc(-c4cn(CCCCCCC(=O)NO)nn4)cc3)[C@H]2O)[C@@](C)(OC)C[C@H](C)C(=O)[C@@H](C)[C@@H](O)[C@@]1(C)O` (stereo in doubt), the pIC50 in the assay with A549 was 5.64; in assay [1], 6.61; in assay [2] it was 8.18; on Histone deacetylase 1, 6.68; in the assay with Vero, 5.31; at Histone deacetylase 8, 6.15. For the same compound, in the assay with MCF7, the pIC50 is 5.54. In the assay listed under Homo sapiens, the Imax is 35.9%.
Turning to `CC[C@@H]1OC(=O)[C@H](C)[C@@H](O[C@@H]2C[C@](C)(OC)[C@H](O)[C@@H](C)O2)[C@@H](C)[C@@H](O[C@@H]2O[C@H](C)C[C@H](N(C)Cc3ccccc3-c3cn(CCCCCCC(=O)NO)nn3)[C@H]2O)[C@](C)(O)C[C@@H](C)CN(C)[C@H](C)[C@@H](O)[C@]1(C)O`, the IC50 entry in the assay on A549 and in the assay on MCF7 was “Not Active” each time. Moreover, the pIC50 is 7.51 in assay [2], 6.03 at Histone deacetylase 1 and 5.89 at Histone deacetylase 8.
As to `CC[C@H]1OC(=O)[C@@H](C)[C@H](O[C@H]2C[C@@](C)(OC)[C@@H](O)[C@H](C)O2)[C@H](C)[C@H](O[C@H]2O[C@@H](C)C[C@@H](N(C)Cc3ccc(-c4cn(CCCCCCC(=O)NO)nn4)cc3)[C@@H]2O)[C@@](C)(O)C[C@H](C)CN(C)[C@@H](C)[C@H](O)[C@@]1(C)O` (stereo in doubt), the pIC50 was 5.63 with A549; 6.55 in assay [1]; 8.14 in assay [2]; 7.16 on Histone deacetylase 1; 5.23 with Vero; 6.50 on Histone deacetylase 8. The pIC50 in the assay with MCF7 is 5.39. In the assay filed under Homo sapiens, this compound registered an Imax of 41.4%.
Consider `CC[C@H]1OC(=O)[C@H](C)C(=O)[C@H](C)[C@@H](O[C@@H]2O[C@H](C)C[C@H](N(C)Cc3cccc(-c4cn(CCCCCC(=O)NO)nn4)c3)[C@H]2O)[C@@](C)(OC)C[C@@H](C)C2=NCCN3C(=O)O[C@@]1(C)[C@H]3[C@H]2C`, for which the IC50 entry (in the assay on A549; in assay [1]; in the assay on MCF7) was “Not Active” in each case. Besides, the pIC50 in assay [2] is 7.76; on Histone deacetylase 1, 6.96; on Histone deacetylase 8, 5.49. The same compound showed an Imax in the assay listed under Homo sapiens of 71%.
As for `CC[C@H]1OC(=O)[C@H](C)[C@@H](O[C@@H]2C[C@](C)(OC)[C@@](O)(CN(C)Cc3ccc(-c4cn(CCCCCC(=O)NO)nn4)cc3)[C@@H](C)O2)[C@@H](C)[C@@H](O[C@H]2O[C@@H](C)C[C@@H](N(C)C)[C@@H]2O)[C@](C)(OC)C[C@@H](C)C(=O)[C@H](C)[C@H](O)[C@]1(C)O`, the pIC50 in assay [1] is 6.11; in assay [2], 8.23; on Histone deacetylase 1, 6.19; at Histone deacetylase 8 it was 6.01. The same compound showed an Imax in the assay listed under Homo sapiens of 50.7%.

Broadly, the pIC50 is the IC50 on a negative log10 scale, so that one unit is a factor of ten.
